{"source": "ChEMBL document CHEMBL4513216", "about": "“Probing the Open Global Health Chemical Diversity Library for Multistage-Active Starting Points for Next-Generation Antimalarials” (ACS Infect Dis, 2020)", "assay": "Toxicity liver stage against HepG2, at 10uM", "type": "cell-based", "design": "test concentration 10 uM, cell line HepG2-A16-CD81EGFP", "conditions": "human, HepG2-A16-CD81EGFP cells; read-out: INHIBITION", "summary_of_the_method": "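Uninfected HepG2-A16-CD81EGFP cells, 3 × 10^3 per well, 1536-well, plated on prespotted compound at 10 μM final, parasite-free screening media added to match infected plates; puromycin 10 μM positive, DMSO 0.5% negative; run in parallel with 48 h PbLuc assay at 37 °C, 5% CO2; viability by CellTiter-Glo luminescence, normalized to controls.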", "data": [{"smiles": "CCOC(=O)c1nc(CC(=O)Nc2ccccc2)no1", "values": [{"measurement": "cytotoxicity at 10 µM", "result": 6.96, "unit": "%"}]}, {"smiles": "COCCn1cc(C(=O)Nc2nc3c(s2)CCC3)c2ccccc21", "values": [{"measurement": "cytotoxicity at 10 µM", "result": 77.9, "unit": "%"}]}, {"smiles": "CC(C)c1sc(Br)nc1C(=O)NCc1ccncc1", "values": [{"measurement": "cytotoxicity at 10 µM", "result": 1.18, "unit": "%"}]}, {"smiles": "COCCCN1CC2(CCCCN2C(=O)C2CCCCC2)CC1=O", "note": "(stereo not given)", "values": [{"measurement": "cytotoxicity at 10 µM", "result": 12.2, "unit": "%"}]}, {"smiles": "Cc1cccc(C)c1Nc1noc2c1CN(C(=O)c1ccnn1C)CC2", "values": [{"measurement": "cytotoxicity at 10 µM", "result": 7.3, "unit": "%"}]}, {"smiles": "Cc1ccnc(C2(C)CCCN2S(=O)(=O)c2ccccc2)n1", "note": "(stereo not given)", "values": [{"measurement": "cytotoxicity at 10 µM", "result": 0.435, "unit": "%"}]}, {"smiles": "Cc1ccc(F)c(S(=O)(=O)N2CCCC2c2ccncc2)c1", "note": "(stereo not given)", "values": [{"measurement": "cytotoxicity at 10 µM", "result": 10.6, "unit": "%"}]}, {"smiles": "CCN(CC1CC1)C(=O)NCc1nnc2n1CCC2", "values": [{"measurement": "cytotoxicity at 10 µM", "result": -13.2, "unit": "%"}]}, {"smiles": "Cc1ccc2c(c1)N(C(=O)c1c[nH]c(C)cc1=O)CC(C)O2", "note": "(stereo not given)", "values": [{"measurement": "cytotoxicity at 10 µM", "result": 23.6, "unit": "%"}]}, {"smiles": "Cc1ccc(CNCc2cc(Br)c3c(c2)OCO3)cc1", "values": [{"measurement": "cytotoxicity at 10 µM", "result": 5.35, "unit": "%"}]}, {"smiles": "O=C(CN1CCCC(c2ncc[nH]2)C1)NCCCN1CCCCCC1=O", "note": "(stereo not given)", "values": [{"measurement": "cytotoxicity at 10 µM", "result": 6.66, "unit": "%"}]}, {"smiles": "CCOCCN1CCN(c2ccc(C#N)cn2)CC1", "values": [{"measurement": "cytotoxicity at 10 µM", "result": -4.21, "unit": "%"}]}, {"smiles": "Cc1nc(NCc2nncn2C2CC2)c2c(CC(C)C)csc2n1", "values": [{"measurement": "cytotoxicity at 10 µM", "result": -5.57, "unit": "%"}]}, {"smiles": "O=C(Nc1cccc(F)c1)NC1CCN(Cc2ccncc2)CC1", "values": [{"measurement": "cytotoxicity at 10 µM", "result": -9.01, "unit": "%"}]}, {"smiles": "Cc1ccc(S(=O)(=O)N2CCC(N3CCCCC3)CC2)cc1C", "values": [{"measurement": "cytotoxicity at 10 µM", "result": 8.95, "unit": "%"}]}, {"smiles": "Cn1cc(CNC(=O)NCCOc2ccc(F)c(F)c2)cn1", "values": [{"measurement": "cytotoxicity at 10 µM", "result": 2.13, "unit": "%"}]}, {"smiles": "CC(C)(C)NC(=O)NC(=O)COc1nc(C(C)(C)C)no1", "values": [{"measurement": "cytotoxicity at 10 µM", "result": -1.62, "unit": "%"}]}, {"smiles": "CCc1nc(C)c(C(=O)N2CCCC(c3noc(C)n3)C2)s1", "note": "(stereo not given)", "values": [{"measurement": "cytotoxicity at 10 µM", "result": 5.82, "unit": "%"}]}, {"smiles": "O=C(NCCCNC(=O)c1cccc(O)c1)Nc1ccc(Cl)cc1", "values": [{"measurement": "cytotoxicity at 10 µM", "result": -3.79, "unit": "%"}]}, {"smiles": "Cc1noc(CCCC(=O)N2CCCCC2c2nccs2)n1", "note": "(stereo not given)", "values": [{"measurement": "cytotoxicity at 10 µM", "result": -87.5, "unit": "%"}]}, {"smiles": "Cc1cc(CN(CCO)c2ccccc2)on1", "values": [{"measurement": "cytotoxicity at 10 µM", "result": -14.7, "unit": "%"}]}, {"smiles": "CO[C@H]1CCN(C(=O)Cc2ccc(F)cc2)[C@H]1Cc1ccncc1", "values": [{"measurement": "cytotoxicity at 10 µM", "result": 5.55, "unit": "%"}]}, {"smiles": "COC[C@@H]1CC[C@H]2[C@H](CCN2S(=O)(=O)c2ccc(OC)cc2)O1", "values": [{"measurement": "cytotoxicity at 10 µM", "result": 0.796, "unit": "%"}]}, {"smiles": "CN(CCN1CCCC1)c1nccc(N2CCN[C@H]3CS(=O)(=O)C[C@H]32)n1", "values": [{"measurement": "cytotoxicity at 10 µM", "result": -8.93, "unit": "%"}]}, {"smiles": "CCCOc1ccc(Cl)cc1CNc1ncnc2oc(C)nc12", "values": [{"measurement": "cytotoxicity at 10 µM", "result": 9.98, "unit": "%"}]}, {"smiles": "C[C@@H]1CN(S(=O)(=O)c2ccc(F)cc2F)C[C@]1(C)O", "values": [{"measurement": "cytotoxicity at 10 µM", "result": -3.36, "unit": "%"}]}, {"smiles": "CCCOC(=O)NCCC1CN(c2cnn(C)c(=O)c2)CCO1", "note": "(stereo not given)", "values": [{"measurement": "cytotoxicity at 10 µM", "result": 5.31, "unit": "%"}]}, {"smiles": "CN1CCN(C)C2(CCN(Cc3ccc(C4CCCO4)s3)CC2)C1", "note": "(stereo not given)", "values": [{"measurement": "cytotoxicity at 10 µM", "result": -11.7, "unit": "%"}]}, {"smiles": "Nc1ccnc(N2CCC(Cc3ccccc3Cl)(C(=O)O)CC2)n1", "values": [{"measurement": "cytotoxicity at 10 µM", "result": 2.8, "unit": "%"}]}, {"smiles": "O=C(c1ccco1)N1CCc2ncnc(NCc3ccccn3)c2CC1", "values": [{"measurement": "cytotoxicity at 10 µM", "result": 5.61, "unit": "%"}]}, {"smiles": "O=C1CC[C@@H](C(=O)N2CCC(Cn3cc(C4CCCCC4)nn3)CC2)N1", "values": [{"measurement": "cytotoxicity at 10 µM", "result": 8.02, "unit": "%"}]}, {"smiles": "Cc1cc(C(F)(F)F)nc(CCNC(C)Cn2nc(C)cc2C)n1", "note": "(stereo not given)", "values": [{"measurement": "cytotoxicity at 10 µM", "result": 8.19, "unit": "%"}]}, {"smiles": "Cc1cc(CN2CCc3nc(C)n(C)c(=O)c3CC2)[nH]n1", "values": [{"measurement": "cytotoxicity at 10 µM", "result": -7.92, "unit": "%"}]}, {"smiles": "CCCn1cnnc1CNCc1c[nH]nc1-c1ccc(F)cc1", "values": [{"measurement": "cytotoxicity at 10 µM", "result": 2.69, "unit": "%"}]}, {"smiles": "CN1CC2(CCCN(c3nc(N)nc4c3CCCC4)C2)OC1=O", "note": "(stereo not given)", "values": [{"measurement": "cytotoxicity at 10 µM", "result": -0.519, "unit": "%"}]}, {"smiles": "Cc1nn(C)c(C)c1C1CCCN1C(=O)c1ccc(CN(C)C)cc1", "note": "(stereo not given)", "values": [{"measurement": "cytotoxicity at 10 µM", "result": -7.79, "unit": "%"}]}, {"smiles": "CCN1CCC(CNC(=O)NCc2cc(-c3ccc(C)cc3)no2)C1", "note": "(stereo not given)", "values": [{"measurement": "cytotoxicity at 10 µM", "result": -12.3, "unit": "%"}]}, {"smiles": "O=C(NCCC(=O)N1CCCC1)c1nn(-c2ccccc2F)cc1O", "values": [{"measurement": "cytotoxicity at 10 µM", "result": -13.9, "unit": "%"}]}, {"smiles": "O=C(O)c1cc(S(=O)(=O)Nc2ccc(Cl)cc2)cc2c1OCCO2", "values": [{"measurement": "cytotoxicity at 10 µM", "result": 2.33, "unit": "%"}]}, {"smiles": "Cc1ccc(CNC(=O)NCCCn2nc3ccccn3c2=O)s1", "values": [{"measurement": "cytotoxicity at 10 µM", "result": -2.09, "unit": "%"}]}, {"smiles": "O=C(c1ncccn1)N1C[C@H]2CCC[C@@]2(COCc2cccnc2)C1", "values": [{"measurement": "cytotoxicity at 10 µM", "result": 1.83, "unit": "%"}]}, {"smiles": "Cc1cnc(N2CCO[C@@H]3CC(COCc4cccnc4)C[C@H]32)nc1", "note": "(stereo not given in full)", "values": [{"measurement": "cytotoxicity at 10 µM", "result": 3.93, "unit": "%"}]}, {"smiles": "c1coc(CN2CCCn3c(nnc3Cn3cccc3)C2)c1", "values": [{"measurement": "cytotoxicity at 10 µM", "result": -0.314, "unit": "%"}]}, {"smiles": "CC(C)CN1CCN(C)C2(CCN(c3nccs3)CC2)C1=O", "values": [{"measurement": "cytotoxicity at 10 µM", "result": -5.4, "unit": "%"}]}, {"smiles": "Cc1[nH]nc(CCC(=O)N2C[C@@H]3CC[C@H]2CN(C(=O)N(C)C)C3)c1C", "values": [{"measurement": "cytotoxicity at 10 µM", "result": 3.8, "unit": "%"}]}]}
